Source: PubChem BioAssay
KCNQ1 act – human KCNQ1 channel potentiation or activation. CHO-K1 KCNQ1, thallium flux FluxOR fluorescence; active compounds read high. B-score at 10 µM. 310,000 tested, 0.35% active;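 active means fluorescence ratio B-score, a plate-corrected score, at least three library SD, with initial intensity B-score within 5 SD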
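assay system = CHO-K1 cells stably expressing KCNQ1 | medium = assay buffer, equal DMSO in all wells | timing = 37 °C overnight plating, 90-min dark dye load, 20-min compound pretreatment | measured by = kinetic FluxOR thallium fluorescence, 10-s 1-Hz baseline, 110-s post-stimulus read | measure = fluorescence change relative to baseline, converted to B score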
KCNK3 inh – human KCNK3 channel inhibition, primary screen | O14649 | CHO-KCNK3 thallium flux, FluxOR fluorescence; active compounds read low | B-score at 10 µM | 340,000 tested, 0.84% active;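 active means B-score under library mean minus 4 SD, starting fluorescence ratio at most library mean plus 5 SD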;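 further: more negative B-score means stronger inhibition of thallium flux through KCNK3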
Target sequence (O14649 whole entry, looked up): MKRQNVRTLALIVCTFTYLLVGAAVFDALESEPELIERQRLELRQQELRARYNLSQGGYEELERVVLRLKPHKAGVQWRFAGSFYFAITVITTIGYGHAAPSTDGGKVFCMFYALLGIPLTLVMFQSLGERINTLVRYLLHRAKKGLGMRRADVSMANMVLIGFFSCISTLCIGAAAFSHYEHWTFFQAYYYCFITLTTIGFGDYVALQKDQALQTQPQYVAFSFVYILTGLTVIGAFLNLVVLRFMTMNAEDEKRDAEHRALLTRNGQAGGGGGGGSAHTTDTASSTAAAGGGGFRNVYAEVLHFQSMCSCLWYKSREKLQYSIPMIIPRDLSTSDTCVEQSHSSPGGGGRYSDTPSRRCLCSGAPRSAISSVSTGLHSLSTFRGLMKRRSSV
KCNQ1 block – blocks the human KCNQ1 potassium channel; P51787; CHO-K1 KCNQ1, FluxOR thallium flux fluorescence; active compounds read high; B-score at 10 µM; 310,000 tested, 1.3% active; AID 2642;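 active means compounds whose thallium flux B-score, printed positive for inhibition, exceeds three library SD while starting fluorescence stays within three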;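 further: channel opened by potassium depolarization with thallium stimulus after 20 min compound exposure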
KCC2 mod – KCC2 (human) Cl- transport modulation; Q9H2X9; KCC2 cells, thallium flux FluoZin-2 fluorescence; B-score of Tl+ flux slope (higher = more flux/activation; lower = inhibition) at 10 µM; 190,000 tested, 2.2% active; AID 1456;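 active means thallium flux slope and its plate-corrected score both differing from the plate sample mean at a set confidence after two filtering rounds, in either direction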;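 further: slope of fluorescence scaled to starting intensity during 10 to 20 s after thallium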
KCNK9 inh – blocks the human KCNK9 two-pore domain potassium channel | B-score at 10 µM | 310,000 tested, 1.2% active | HEK293 KCNK9, FluxOR thallium flux fluorescence; active compounds read low | Q9NPC2 | AID 488922;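 active means ratio B-score over 3 SD below the library mean, with starting fluorescence within 5 SD of its mean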;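 further: negative B-score means less thallium flux so channel inhibition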
hERG protect – hERG (human) protection from proarrhythmic block | Q12809 | CHO-hERG, FluxOR thallium flux, dofetilide IC70 present | activation (rescue from dofetilide block), less the hit threshold, % at 10 µM | 310,000 tested, 0.51% active | AID 1511;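 active means activation above the mean of controls blocked by dofetilide plus 5 SD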;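 further: thallium influx through hERG after potassium depolarization seen as dye fluorescence rise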
KCNK3 confirm – confirmation of human KCNK3 two-pore domain potassium channel inhibitors; CHO-KCNK3 thallium flux, FluxOR fluorescence; 0% buffer, 100% carvedilol maximal block; ratio percent of control, % at 10 µM; shares compounds with KCNK3 inh; 2,400 tested, 99% active;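 active means ratio percent of control, averaged over triplicates, above buffer control mean plus 5 SD, cut at about 64% in these data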;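 further: ratio is the fluorescence rise from min to max over baseline after thallium stimulus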
KCNK3 uninduced – counter-screen for KCNK3 inhibitors: effect in non-induced cells; shares compounds with KCNK3 inh; non-induced KCNK3 parental cells, FluxOR thallium flux; active compounds read low; AID 651747; thallium flux ratio (lower = more inhibition) at 10 µM; 2,400 tested, 40% active;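 active means thallium flux ratio, averaged over three wells, more than 5 SD below the buffer control mean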;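 further: host cells are CHO cells without KCNK3 induction; ratio is peak minus trough fluorescence over baseline then normalized to buffer controls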
Active calls of the source: *; i = inactive; . = no result shown. In the library only some 4.1% were active in any assay of this set; here they are far more common.

SMILES | KCNQ1 act | KCNK3 inh | KCNQ1 block | KCC2 mod | KCNK9 inh | hERG protect | KCNK3 confirm | KCNK3 uninduced
Cc1ccc(C)c(-n2[nH]c3c4c(ccc3c2=O)C(=O)c2ccccc2C4=O)c1 | i | i | i | -0.047 | i | -8 | . | .
CC12CCC(=O)C=C1CCC1C2CCC2(C)C(c3csc(N)n3)CCC12 (stereo not drawn) | . | -14* | . | . | . | . | 133* | 0.12*
COc1cc(-c2nc(C(=O)NCC3CCCO3)cc3c2[nH]c2ccccc23)cc(OC)c1OC (stereo not drawn) | i | i | i | . | i | -30 | . | .
C=CCn1c(C)cc(C(=O)COc2ccc(N(C)S(=O)(=O)c3ccc(NC(C)=O)cc3)cc2)c1C | . | -12* | . | . | . | . | 105* | i
CCOc1ccccc1NC1c2ccccc2C(=O)N1Cc1ccco1 (stereo not drawn) | i | -11* | i | -0.18 | i | -12 | 98* | i
CC(=O)Nc1ccc(C(=O)OCC(=O)Nc2ccc(S(=O)(=O)N3CCOCC3)cc2)cc1 | . | i | . | . | . | . | . | .
CCOC(=O)/C(=C\c1ccccc1)C(=O)c1cc(C(C)=O)c(Nc2ccccc2)s1 | i | i | i | -0.002 | i | -14 | . | .
COc1ccc(O[C@H]2C=C[C@@H](c3ccccc3)O[C@@H]2COC(=O)CCC(C)=NO[C@@H]2O[C@H](COC(C)=O)[C@@H](OC(C)=O)[C@H](OC(C)=O)[C@H]2OC(C)=O)cc1 | . | . | . | 0.041 | . | . | . | .
O=C(CSc1nc2ccccc2c(=O)n1-c1ccccc1)N/N=C/C=C/c1ccccc1[N+](=O)[O-] | i | -9.1* | i | -1.2 | i | -16 | 100* | i
CC1(C)CC(=O)C2=C(C1)N(c1ccccc1C#N)C(N)=C(C#N)C2c1cccs1 (stereo not drawn) | i | i | i | . | i | -8 | . | .
S=C(Nc1cccc(Cl)c1)NC1CC2CCCC(C1)N2C1CCCC1 (stereo not drawn) | i | i | i | 0.53 | i | -12 | . | .
CCn1c(O)c(/C=N/N=C/c2ccccc2)c2ccc(C3=NNC(=O)CC3)cc21 | i | -8.9* | i | -0.49 | i | -22 | 131* | 0.12*
CC(C)(C)n1nnnc1C(c1cccnc1)N1CCN(c2cccc(C(F)(F)F)c2)CC1 (stereo not drawn) | i | -10* | i | -0.66 | i | -7 | 77* | i
CCCCSc1nc2c(c(C(F)(F)F)c1C#N)CCC2 | i | -9.1* | i | . | i | -11 | 119* | 0.15*
COc1cc(OC)cc(C(=O)NNC(=O)c2cc3c(s2)CCCC3)c1 | i | i | i | 0.22 | i | -3 | . | .
S=C1NCCc2ccc(Cl)cc2C1c1ccccc1Cl (stereo not drawn) | i | -11* | i | 0.42 | -6.7* | -6 | 123* | i
Cn1c(=O)c(=O)n(C)c2cc(S(=O)(=O)N3CCN(c4ccccc4F)CC3)ccc21 | i | i | i | -2.1 | i | -12 | . | .
O=C(CCc1c[nH]c2ccccc12)OCc1cccc([N+](=O)[O-])c1 | i | -9.4* | i | . | i | -10 | 83* | i
c1ccc(CCNc2ncnc3scc(C4COc5ccccc5O4)c23)cc1 (stereo not drawn) | i | -9.1* | i | -0.2 | i | -18 | 127* | 0.12*
c1cncc(-c2nc(N3CCCCCC3)c3ccccc3n2)c1 | i | i | i | -2.7 | i | -31 | . | .
Cc1onc(-c2ccccc2)c1C(=O)Nc1nc2c(s1)CCCC2 | i | i | i | 0.6 | i | -2 | . | .
COc1ccc(C)cc1NC(=O)c1sc2ncnc(N3CCN(c4ccccn4)CC3)c2c1C | i | -11* | i | . | i | -3 | 116* | i
CN(Cc1ccno1)Cc1cn(C)nc1-c1ccc(Oc2ccccc2)cc1 | i | -10* | i | . | i | -18 | 91* | i
CN(C(=O)Nc1ccc(Cl)cc1Cl)C1CCCC1 | i | -9.1* | i | . | i | -22 | 76* | i
COc1ccc(/C=C2\CCCC3C2=NN(C(=O)CSc2ncn[nH]2)C3c2ccc(OC)cc2)cc1 (stereo not drawn) | i | i | i | 0.86 | i | -11 | . | .
O=C(CS(=O)(=O)c1ccccc1)Nc1ncc([N+](=O)[O-])s1 | i | i | i | . | i | -9 | . | .
